Source: ChEMBL document CHEMBL5352427, “Isoquinolone derivatives as lysophosphatidic acid receptor 5 (LPA5) antagonists: Investigation of structure-activity relationships, ADME properties and analgesic effects” (Eur J Med Chem, 2022)
Converted amounts (≈) assume the structure as drawn. The source made the active and inactive calls.

Columns and labels:
[1] = Drug concentration in Sprague-Dawley rat brain at 17.8 mg/kg, ip measured after 30 mins by LC-MS/MS analysis; format: ADME, organism-based; conditions: read-out: Ct
Summary of the method: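 Male Sprague-Dawley rats (258–277 g) given 17.8 mg/kg i.p. in 5% Cremophor/5% ethanol/saline; at 30 min two rats anesthetized with isoflurane, cardiac blood taken, PBS-perfused; brains homogenized 1:4 (w/v) in 25% isopropanol and quantified by LC-MS/MS.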

[2] = target: T1, Lysophosphatidic acid receptor 5 (Homo sapiens, UniProt Q9H1C0); experiment: Antagonist activity at human LPA5 receptor expressed in RH7777 cells assessed as inhibition of EC80 concentration of LPA-induced cAMP accumulation preincubated for 30 mins followed by Eu-cAMP tracer addition and measured after 1 hr by TR-FRET assay; format: functional, cell-based
T1 sequence (Q9H1C0 whole entry): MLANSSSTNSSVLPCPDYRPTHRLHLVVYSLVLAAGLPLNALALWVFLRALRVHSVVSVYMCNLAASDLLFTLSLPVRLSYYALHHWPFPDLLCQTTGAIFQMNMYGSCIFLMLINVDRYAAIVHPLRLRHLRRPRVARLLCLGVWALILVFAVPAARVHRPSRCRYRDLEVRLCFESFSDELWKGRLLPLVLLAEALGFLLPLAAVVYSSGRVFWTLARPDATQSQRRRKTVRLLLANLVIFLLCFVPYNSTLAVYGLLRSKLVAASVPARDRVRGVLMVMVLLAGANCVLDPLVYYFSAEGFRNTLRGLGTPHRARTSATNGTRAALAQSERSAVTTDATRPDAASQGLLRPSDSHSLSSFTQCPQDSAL
Summary of the method: (§1)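 hLPA5-RH7777 cells, switched to 0.2% FBS medium 20 h prior, lifted with versene, 2,000 cells/well in HBSS/5 mM HEPES/0.1% BSA/0.5 mM IBMX pH 7.4. Compound dilutions with hexadecyl LPA 16:0 EC80 (300 nM) plus forskolin, 30 min room temperature; LANCE Ultra Eu-cAMP tracer/ULight-anti-cAMP 1 h; TR-FRET 665 nm converted to cAMP via standard curve. Three-parameter logistic IC50; ≥3 experiments in duplicate.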

[3] = test system: Rattus norvegicus; experiment: Antiallodynic activity in CCI surgery neuropathic pain induced Sprague-Dawley rat neuropathic pain model assessed as reversal of hypersensitivity condition at 17.8 mg/kg, ip measured after 10 days; format: functional; conditions: time 10 day
Summary of the method: (§2)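 Adult male Sprague-Dawley rats (230–280 g, n=6/group) given CCI under i.p. ketamine 75 mg/kg/xylazine 5 mg/kg: four chromic gut ligatures about 1 mm apart on the right sciatic nerve. Drug given i.p. (1–2 ml/kg) in 20% DMSO/10% emulphor/saline. Mechanical paw withdrawal threshold measured every 30 min (26 g cutoff). Reported as mean ± SEM, two-way ANOVA.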

[4] = Effect on locomotory activity in opioid-induced hyperalgesia Sprague-Dawley rat model at 17.8 mg/kg, ip measured for 60 mins by infrared motion-sensor analysis; format: toxicity, organism-based; conditions: in vivo, 1 h
Summary of the method: (§3)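 Handled ≥3 days; rats pretreated 60 min with vehicle or 17.8 mg/kg i.p., then placed in activity chambers and locomotion recorded for 60 min.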

[5] = target: T1, Lysophosphatidic acid receptor 5; experiment: Antagonist activity at human LPA5 receptor expressed in RH7777 cells assessed as inhibition of EC80 concentration of LPA-induced cAMP accumulation preincubated for 30 mins followed by Eu-cAMP tracer addition and measured after 1 hr by TR-FRET assay relative to hexadecyl LPA; format: functional, cell-based; conditions: filed as antagonist; summary of the method: as §1
[6] = target: Lysophosphatidic acid receptor 1 (Homo sapiens) (UniProt Q92633); experiment: Antagonist activity at human LPA1 receptor expressed in CHO cells assessed as inhibition of LPA-induced calcium mobilization at 10 uM incubated for 15 mins by FLIPR analysis relative to control; format: functional, cell-based
Sequence of Lysophosphatidic acid receptor 1 (Homo sapiens) (Q92633 whole entry): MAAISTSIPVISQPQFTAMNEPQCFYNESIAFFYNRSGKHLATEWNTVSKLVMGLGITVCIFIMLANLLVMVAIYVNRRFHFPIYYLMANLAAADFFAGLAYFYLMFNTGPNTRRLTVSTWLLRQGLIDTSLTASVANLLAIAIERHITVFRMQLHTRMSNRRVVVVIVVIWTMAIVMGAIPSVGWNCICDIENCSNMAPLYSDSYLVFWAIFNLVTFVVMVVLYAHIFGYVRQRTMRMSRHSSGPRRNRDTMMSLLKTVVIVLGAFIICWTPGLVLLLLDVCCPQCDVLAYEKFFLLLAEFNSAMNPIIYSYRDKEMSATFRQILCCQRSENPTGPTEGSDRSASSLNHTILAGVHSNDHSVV
Summary of the method: (§4)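 Calcium mobilization in CHO cells overexpressing LPA1, LPA2 or LPA3, run by a contract lab under its own protocols; compounds tested at single 10 μM.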

[7] = target: Lysophosphatidic acid receptor 4 (Homo sapiens) (UniProt Q99677); experiment: Antagonist activity at human LPA4 receptor expressed in CHO cells assessed as inhibition of LPA-induced calcium accumulation preincubated for 30 mins followed by Eu-cAMP tracer addition and measured after 1 hr by TR-FRET assay relative to hexadecyl LPA; format: functional, cell-based
Sequence of Lysophosphatidic acid receptor 4 (Homo sapiens) (Q99677 whole entry): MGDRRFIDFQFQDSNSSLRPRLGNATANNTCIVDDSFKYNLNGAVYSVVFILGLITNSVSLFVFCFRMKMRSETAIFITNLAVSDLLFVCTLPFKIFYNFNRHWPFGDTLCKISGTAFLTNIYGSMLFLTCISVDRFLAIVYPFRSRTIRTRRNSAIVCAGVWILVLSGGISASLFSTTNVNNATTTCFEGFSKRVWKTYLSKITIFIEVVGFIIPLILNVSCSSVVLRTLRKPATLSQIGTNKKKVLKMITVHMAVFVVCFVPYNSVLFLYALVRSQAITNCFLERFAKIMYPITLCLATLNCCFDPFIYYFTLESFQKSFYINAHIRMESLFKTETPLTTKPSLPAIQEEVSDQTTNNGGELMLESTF

[8] = target: Lysophosphatidic acid receptor 2 (Homo sapiens) (UniProt Q9HBW0); experiment: Antagonist activity at human LPA2 receptor expressed in CHO cells assessed as inhibition of LPA-induced calcium mobilization at 10 uM incubated for 15 mins by FLIPR analysis relative to control; format: functional, cell-based; summary of the method: as §4
Sequence of Lysophosphatidic acid receptor 2 (Homo sapiens) (Q9HBW0 whole entry): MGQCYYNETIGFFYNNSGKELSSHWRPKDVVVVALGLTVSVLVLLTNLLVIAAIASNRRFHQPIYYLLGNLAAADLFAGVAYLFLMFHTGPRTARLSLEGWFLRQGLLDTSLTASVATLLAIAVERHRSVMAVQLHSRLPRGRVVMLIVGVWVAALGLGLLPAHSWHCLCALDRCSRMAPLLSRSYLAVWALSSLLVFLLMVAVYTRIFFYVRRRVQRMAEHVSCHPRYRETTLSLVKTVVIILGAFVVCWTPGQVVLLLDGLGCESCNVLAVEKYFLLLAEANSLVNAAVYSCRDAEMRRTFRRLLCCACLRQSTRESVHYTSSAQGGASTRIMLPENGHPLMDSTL

[9] = Aqueous solubility of compound at pH 7.4; format: physicochemical; conditions: aqueous medium
Summary of the method: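 Kinetic solubility: 20 mM DMSO stock diluted into PBS (1 mM KH2PO4, 3 mM Na2HPO4, 155 mM NaCl) to a target of 400 μM; triplicates quantified by LC-MS/MS against matrix-matched standards.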

[10] = test system: Rattus norvegicus; experiment: Antiallodynic activity against CFA-induced Sprague-Dawley rat inflammatory pain model assessed as reduction in paw withdrawal threshold at 17.8 mg/kg measured after 5 hrs; format: functional, organism-based
Summary of the method: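 Adult male Sprague-Dawley rats (230–280 g, n=6/group); 0.1 ml CFA injected into right hind paw. Compounds i.p. (1–2 ml/kg) in 20% DMSO/10% emulphor/saline; AS2717638 in 30% propylene glycol vehicle. Mechanical paw withdrawal threshold (cut-off 26 g) measured every 30 min after single dose; two-way ANOVA, mean ± SEM.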

[11] = test system: Rattus norvegicus; experiment: Antinociceptive activity against in opioid-induced hyperalgesia Sprague-Dawley rat model assessed as reduction in mechanical hyperalgesia induced hypersensitivity at 5.6 to 17.8 mg/kg, ip and measured after 5 hrs; format: functional, organism-based; conditions: dose 5.6-17.8 mg/kg
Summary of the method: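 Opioid-induced hyperalgesia: after baselines on D−1 and D0, rats given four s.c. fentanyl injections of 0.06 mg/kg at 15 min intervals (0.24 mg/kg total); paw withdrawal thresholds tested after i.p. drug on days 1–2 post-fentanyl.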

[12] = test system: Rattus norvegicus; experiment: Antiallodynic activity in CCI surgery neuropathic pain induced ip dosed Sprague-Dawley rat hyperalgesia model assessed as reduction in mechanical allodynia by measuring reduction in paw threshold measured after 10 days; format: functional, organism-based; conditions: dose 3.2-17.8 mg/kg, time 10.0 day
Summary of the method: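 Male Sprague-Dawley rats (n=6), ketamine/xylazine anesthesia; four chromic gut ligatures ~1 mm apart around the right sciatic nerve. Drugs i.p. in DMSO/emulphor/saline (AS2717638 in propylene glycol vehicle), single or cumulative dosing with paw withdrawal threshold (cut-off 26 g) measured every 30 min.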

[13] = target: T1, Lysophosphatidic acid receptor 5; experiment: Agonist activity at human LPA5 receptor expressed in RH7777 cells assessed as calcium mobilization incubated for 15 mins by FLIPR method; format: functional, cell-based
Summary of the method: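 RH7777 cells stably expressing hLPA5, plated 20,000/well in 0.2% FBS medium 18–20 h, loaded 45 min at 37 °C with Calcium 5 dye in HBSS/20 mM HEPES/2.5 mM probenecid pH 7.4. […] Duplicates.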

[14] = target: T2, Lysophosphatidic acid receptor 3 (Homo sapiens) (UniProt Q9UBY5); experiment: Antagonist activity at human LPA3 receptor expressed in CHO cells assessed as inhibition of LPA-induced calcium mobilization at 10 uM incubated for 15 mins by FLIPR analysis relative to control; format: functional, cell-based; summary of the method: as §4
T2 sequence (whole entry): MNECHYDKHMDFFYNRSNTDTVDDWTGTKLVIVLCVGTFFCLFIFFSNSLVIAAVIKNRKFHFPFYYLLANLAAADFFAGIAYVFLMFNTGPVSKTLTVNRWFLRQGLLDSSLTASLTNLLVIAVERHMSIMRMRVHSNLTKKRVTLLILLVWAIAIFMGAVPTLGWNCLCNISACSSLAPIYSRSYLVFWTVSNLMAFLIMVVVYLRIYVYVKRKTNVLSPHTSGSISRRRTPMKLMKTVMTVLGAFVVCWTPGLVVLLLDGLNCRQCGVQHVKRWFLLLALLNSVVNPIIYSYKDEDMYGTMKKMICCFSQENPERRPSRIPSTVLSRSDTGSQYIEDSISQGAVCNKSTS

[15] = Substrate activity at P-glycoprotein (unknown origin) in MDCK-MDR1 cells assessed as efflux ratio of apparent permeability across basolateral to apical over apical to basolateral side measured after 90 mins by LC-MS/MS analysis; format: ADME, cell-based, Canis lupus familiaris; conditions: dog, mdck-mdr1, 1.5 h
Summary of the method: (§5)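 MDCK-MDR1 cells (passage 5) grown 3 days on Transwell polycarbonate inserts; transport buffer HBSS/10 mM HEPES/0.25% BSA pH 7.4, 30 min preincubation 37 °C with TEER check. 10 μM test article added apical (A-to-B) or basolateral (B-to-A); receiver sampled at 30, 60, 90 min, LC-MS/MS. Papp = (dQ/dt)/(A·Ci); efflux ratio B-to-A/A-to-B. Atenolol, propranolol, digoxin references.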

[16] = test system: Rattus norvegicus; experiment: Antiallodynic activity in CCI surgery-induced Sprague-Dawley rat neuropathic pain model assessed as reduction in paw withdrawal threshold at 17.8 mg/kg, ip measured after 5 hrs; format: functional; design: scale not given: the % may be the effect or the level left; summary of the method: as §2
[17] = Effect on locomotory activity in CCI surgery-neuropathic pain induced Sprague-Dawley rat model at 17.8 mg/kg, ip measured for 60 mins by infrared motion-sensor analysis; format: toxicity, organism-based; conditions: in vivo, 1 h; summary of the method: as §3
[18] = target: T1, Lysophosphatidic acid receptor 5; experiment: Antagonist activity at human LPA5 receptor expressed in RH7777 cells assessed as inhibition of EC80 concentration of hexadecyl LPA-induced calcium mobilization incubated for 15 mins by FLIPR method; format: functional, cell-based
[19] = Apparent permeability across apical to basolateral side in MDCK-MDR1 cells incubated for 90 mins by LC-MS/MS analysis; format: ADME, cell-based, Canis lupus familiaris; conditions: dog, mdck-mdr1, 1.5 h; summary of the method: as §5
[20] = target: T1, Lysophosphatidic acid receptor 5; experiment: Antagonist activity at human LPA5 receptor expressed in RH7777 cells assessed as inhibition of EC80 concentration of hexadecyl LPA-induced calcium mobilization incubated for 15 mins by FLIPR method relative to hexadecyl LPA; format: functional, cell-based; conditions: filed as antagonist

C#CC1CCN(C(=O)c2cn(-c3ccc4scc(C)c4c3)c(=O)c3cc(OC)c(OC)cc23)CC1
concentration at 0.5 h [1]: 652 ng/mL | IC50 [2]: 350 nM | Activity [3]: 100% | Activity [4]: Non-Toxic | inhibition [5]: 100% | inhibition [6]: < 50% | inhibition [7]: < 50% | inhibition [8]: < 50% | solubility kinetic [9]: 19.5 µM (≈ 9.49 µg/mL) | Activity [10]: Active | Activity [11]: Active | Activity [12]: Dose-Dependent Effect | Activity [13]: inactive | inhibition [14]: < 50% | Ratio [15]: 1.2 | Activity [16]: 100% | Activity [17]: Non-Toxic | IC50 [18]: 32 nM | Papp [19]: 31.1 10^-6 cm/s | inhibition [20]: 107%
